# Test results as given in ChEMBL document CHEMBL2406967, “Contribution of Cage-Shaped Structure of Physalins to Their Mode of Action in Inhibition of NF-κB Activation” (ACS Med Chem Lett, 2013).
# Activity calls are given as the source filed them. The calls are words filed in the database; no cut-off is given here.
# What was measured:
# [1] = Inhibition of TNFalpha-induced NF-kappaB activation (unknown origin) expressed in human HeLa cells pretreated 30 mins before TNFalpha addition after 7 hrs by luciferase reporter gene assay; assay type: cell-based
# Procedure, shortened: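 HeLa cells stably transfected with an NF-κB reporter construct, stimulated with TNF-α; IC50 values are means of three independent experiments, with standard deviation.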
# HeLa [2] = assay: Ratio of IC50 for TNFalpha-induced NF-kappaB (unknown origin) activation expressed in human HeLa cells to IC50 for TNFalpha-induced IkappaBalpha (unknown origin) phosphorylation expressed in human HeLa cells; assay type: cell-based
# [3] = molecular target: T1, NF-kappa-B inhibitor alpha (Homo sapiens) (UniProt P25963); assay: Inhibition of TNFalpha-induced IkappaBalpha (unknown origin) degradation expressed in human HeLa cells at 50 uM pretreated […] before TNFalpha addition […] by ELISA; assay type: cell-based
# T1 sequence (whole entry): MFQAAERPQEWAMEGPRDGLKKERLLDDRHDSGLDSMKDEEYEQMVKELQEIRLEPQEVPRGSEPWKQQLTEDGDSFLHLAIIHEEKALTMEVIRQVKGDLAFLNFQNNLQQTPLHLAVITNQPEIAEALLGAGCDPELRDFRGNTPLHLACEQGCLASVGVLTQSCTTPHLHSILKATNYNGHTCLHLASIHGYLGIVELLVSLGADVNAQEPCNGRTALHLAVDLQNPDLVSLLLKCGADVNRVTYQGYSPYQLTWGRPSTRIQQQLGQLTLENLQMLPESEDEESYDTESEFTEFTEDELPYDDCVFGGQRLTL
# HeLa [4] = assay: Inhibition of NF-kappaB (unknown origin) expressed in human HeLa cells assessed as inhibition of TNFalpha-induced p50 nuclear translocation at 100 uM […] by Western blot analysis; assay type: cell-based
# Procedure, shortened: (§1)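 HeLa cells pretreated 30 min with a range of compound concentrations or DMSO, then stimulated with TNF-α (50 ng/mL) for 15 min. Cytoplasmic and nuclear fractions were immunoblotted for RelA and p50. Tubulin marked the cytoplasmic fraction and PARP the nuclear fraction.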
# HeLa [5] = assay: Inhibition of NF-kappaB (unknown origin) expressed in human HeLa cells assessed as inhibition of TNFalpha-induced RelA nuclear translocation at 100 uM […] by Western blot analysis; assay type: cell-based; procedure, shortened: as §1
# HeLa [6] = assay: Inhibition of NF-kappaB (unknown origin) expressed in human HeLa cells assessed as inhibition of TNFalpha-induced DNA binding of p50 pretreated 30 mins before TNFalpha addition measured after 30 mins by EMSA
# HeLa [7] = assay: Inhibition of NF-kappaB (unknown origin) expressed in human HeLa cells assessed as inhibition of TNFalpha-induced DNA binding of RelA pretreated 30 mins before TNFalpha addition measured after 30 mins by EMSA
# HeLa [8] = assay: Inhibition of NF-kappaB (unknown origin) expressed in human HeLa cells assessed as inhibition of TNFalpha-induced RelA nuclear translocation pretreated 30 mins before TNFalpha addition measured after 15 mins by Western blot analysis
# HeLa [9] = assay: Inhibition of NF-kappaB (unknown origin) expressed in human HeLa cells assessed as inhibition of TNFalpha-induced p50 nuclear translocation pretreated 30 mins before TNFalpha addition measured after 15 mins by Western blot analysis
IC50 [1] [µM],SMILES,inhibition [3] [%],also measured
> 200,CC(=O)O[C@@H]1C(=O)O[C@@]2(C)[C@H]3C[C@]4(C)[C@@H](CO[C@@H]5O[C@]12[C@H]4C5=O)C(=O)O3,,
> 50,C[C@@H]1C(=O)O[C@@H]2C[C@@]1(C)[C@@H]1C(=O)[C@]3(O)O[C@]14[C@@]2(C)OC(=O)[C@@]4(O)CC[C@H]1[C@H]3[C@H](O)C=C2CC=CC(=O)[C@@]21C [PHYSALIN O],,
85.8,C=C1C(=O)O[C@@H]2C[C@@]1(C)[C@@H]1C(=O)[C@@H](O)O[C@@]13[C@H](OCc1ccccc1)C(=O)O[C@@]23C,,
43.6,C[C@@]12C[C@H]3OC(=O)[C@@H]1CO[C@@H]1O[C@@]4([C@H](OCc5ccccc5)C(=O)O[C@@]34C)[C@H]2C1=O,,
> 200,C[C@@]12C[C@H]3OC(=O)[C@@H]1CO[C@@H]1O[C@@]4([C@H](O)C(=O)O[C@@]34C)[C@H]2C1=O,,
4.38,C[C@@]12C[C@H]3OC(=O)[C@]1(O)CO[C@]14O[C@@]5([C@H]2C1=O)[C@@]3(C)OC(=O)[C@@]5(O)CC[C@H]1[C@H]4C[C@H]2O[C@]23CC=CC(=O)[C@]13C [25-HYDROXY PHYSALIN F],29,Ratio IC50 (HeLa [2]): 10
20.8,CC1=C(C)C(=O)O[C@@H]([C@](C)(O)C2=CC[C@@]3(O)[C@@H]4CC=C5CC=CC(=O)[C@]5(C)[C@H]4CC[C@]23C)C1,,
> 50,C[C@]12C(=O)C=CCC1=CC[C@@H]1[C@@H]2CC[C@]2(O)C(=O)O[C@@]3(C)[C@H]4C[C@@](C)([C@@H]5C(=O)[C@]1(O)O[C@@]532)[C@](C)(O)C(=O)O4,,
22.7,C=C1C(=O)O[C@@H]2C[C@@]1(C)[C@@H]1C(=O)[C@]3(O)O[C@]14[C@@]2(C)OC(=O)[C@@]4(O)CC[C@H]1[C@H]3[C@H](O)C=C2CC=CC(=O)[C@@]21C [PHYSALIN A],-3.4,
104,C#C[C@]12O[C@H]3OC[C@H]4C(=O)O[C@H](C[C@@]4(C)[C@@H]1C3=O)[C@]2(C)O,,
11.4,C[C@]12C(=O)C=CCC1=C[C@@H](O)[C@@H]1[C@@H]2CC[C@@]2(O)C(=O)O[C@@]3(C)[C@H]4C[C@]5(C)[C@@H](CO[C@@]16O[C@]23[C@H]5C6=O)C(=O)O4,-3.8,
> 50,C[C@@]12C[C@H]3OC(=O)[C@]1(O)CO[C@]14O[C@@]5([C@H]2C1=O)[C@@]3(C)OC(=O)[C@@]5(O)CC[C@H]1[C@H]4C[C@@H]2O[C@@]23CC=CC(=O)[C@]13C [25-HYDROXY PHYSALIN J],,

SMILES,IC50 [1] [µM],inhibition [3] [%],also measured
C[C@@]12C[C@H]3OC(=O)[C@@H]1CO[C@@]14O[C@]5(C2C1=O)[C@@](O)(CC[C@H]1[C@H]4C[C@@H]2O[C@@]24CC=CC(=O)[C@]14C)C(=O)O[C@@]35C [PHYSALIN J],36.2,,
CC1=C(C)C(=O)O[C@@H]([C@](C)(O)[C@H]2CC[C@@]3(O)[C@@H]4CC=C5CC=CC(=O)[C@]5(C)[C@H]4CC[C@]23C)C1,20.7,,
C[C@H]1C(=O)OC[C@H]1C[C@@H](O)[C@](C)(O)[C@@]1(O)CC[C@@]2(O)[C@@H]3CC=C4CC=CC(=O)[C@]4(C)[C@H]3CC[C@]12C,32.4,,
CC1=C(C)C(=O)O[C@@H]([C@](C)(O)[C@]2(O)CC[C@@]3(O)[C@@H]4CC=C5CC=CC(=O)[C@]5(C)[C@H]4CC[C@]23C)C1 [WITHANOLIDE F],2,,inhibition (HeLa [4]): Active; inhibition (HeLa [5]): Active; inhibition (HeLa [6]): Dose-dependent effect; inhibition (HeLa [7]): Dose-dependent effect
C=C1C(=O)O[C@@H]2C[C@@]1(C)[C@@H]1C(=O)[C@]3(O)O[C@]14[C@@]2(C)OC(=O)[C@@]4(O)CC[C@H]1[C@H]3CC=C2CC=CC(=O)[C@@]21C,6.54,0.8,inhibition (HeLa [8]): Dose-dependent effect; inhibition (HeLa [9]): Dose-dependent effect
C[C@H]1C(=O)OC[C@H]1C[C@@H](O)[C@](C)(O)[C@]1(O)CC[C@@]2(O)[C@@H]3CC=C4CC=CC(=O)[C@]4(C)[C@H]3CC[C@]12C,33.2,,
CC1=C(C)C(=O)O[C@@H]([C@](C)(O)[C@]2(O)CC[C@@]3(O)[C@@H]4C[C@H]5O[C@]56CC=CC(=O)[C@]6(C)[C@H]4CC[C@]23C)C1 [WITHANOLIDE E],0.98,46.8,Ratio IC50 (HeLa [2]): 10
C[C@@]12C[C@H]3OC(=O)[C@@H]1CO[C@]14O[C@]5([C@H]2C1=O)[C@@](O)(CC[C@H]1[C@H]4C[C@H]2O[C@]24CC=CC(=O)[C@]14C)C(=O)O[C@@]35C [PHYSALIN F],2.53,45.2,Ratio IC50 (HeLa [2]): 10
C[C@]12C(=O)C=CCC1=CC[C@@H]1[C@@H]2CC[C@]2(O)C(=O)O[C@@]3(C)[C@H]4C[C@]5(C)[C@@H](CO[C@@]16O[C@@]32[C@H]5C6=O)C(=O)O4 [PHYSALIN B],6.07,7,inhibition (HeLa [8]): Dose-dependent effect; inhibition (HeLa [6]): Dose-dependent effect; inhibition (HeLa [9]): Dose-dependent effect; inhibition (HeLa [7]): Dose-dependent effect
